Experimental data published in publication PMC3999704 (Current Chemical Genomics and Translational Medicine, 2014).

Legend:
Format in all cases: cell-based, rat
GH3.TRE-Luc cells = experiment: Cell viability assay, intracellular ATP content; conditions: over the range of concentrations used within the 24 h treatment, presence of 1 nM T3
[1] = system: thyroid hormone receptor (TR); experiment: qHTS GH3.TRE-Luc luciferase reporter gene assay, agonist mode; conditions: LOPAC library screen
Procedure, shortened: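 Cells were held 20 h in serum-free assay medium (DMEM:F12 with insulin, ethanolamine, selenite, apotransferrin and BSA), then detached and dispensed in 5 µl/well. After 4–5 h at 37°C, compound or DMSO was pinned in (final DMSO 0.46 or 0.92%) for 24 h. One-Glo was added, 30 min at room temperature, then luminescence read. Data were normalized to 100 nM T3 (100%) and DMSO (0%).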

[2] = system: thyroid hormone receptor (TR); conditions: 24 well format, 24h, normalized to total protein values
Procedure, shortened: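 GH3.TRE-Luc cells were seeded at 150,000/well in DMEM:F12 with 15 mM HEPES, 10% FBS and Pen/Strep. After 24 h the medium was changed to PCM medium for another 24 h. Cells were then exposed 24 h to ligands in 0.2% DMSO. Luciferase was read from lysed cells and cell number estimated by BCA protein assay. Duplicates per dose, ≥3 experiments.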

| SMILES | induction of the reporter gene luciferase activity [2] | other results |
| --- | --- | --- |
| O=c1[nH]cc(F)c(=O)[nH]1 [5-fluorouracil] |  | cytotoxicity (GH3.TRE-Luc cells): without apparent cytotoxicity |
| NCCCC(=O)O [GABA] |  | response in this assay [1]: did not show any response |
| N[C@@H](Cc1cc(I)c(Oc2ccc(O)c(I)c2)c(I)c1)C(=O)O [T3, triiodothyronine] | showed the expected induction profiles |  |
| O=S(=O)(c1ccccc1)N(CC(F)(F)F)c1ccc(C(O)(C(F)(F)F)C(F)(F)F)cc1 [T0901317] | neither the RAR-specific ligand TTNPB nor the LXR-specific ligand T0901317 activated the reporter gene |  |
| C/C(=C\c1ccc(C(=O)O)cc1)c1ccc2c(c1)C(C)(C)CCC2(C)C [TTNPB] | neither the RAR-specific ligand TTNPB nor the LXR-specific ligand T0901317 activated the reporter gene |  |
